According to ChEMBL document CHEMBL1131493, “Inhibitors of farnesyl protein transferase. 4-Amido, 4-carbamoyl, and 4-carboxamido derivatives of 1-(8-chloro-6,11-dihydro-5H-benzo[5,6]- cyclohepta[1,2-b]pyridin-11-yl)piperazine and 1-(3-bromo-8-chloro-6,11- dihydro-5H-benzo[5,6]cyclohepta[1,2-b]pyridin-11-yl)piperazine” (J Med Chem, 1998):
Each block holds one compound with its values, some of them ahead of it.

Tests used:
[1] = In vivo antitumor efficacy in cynomolgus monkeys by injecting a dose of 25 mg/kg, as HCl salt in saline solution, perorally and the total drug exposure was determined (0-8 hr); assay type: ADME, organism-based, Macaca fascicularis; set-up: time < 8 hr, dose 25 mg/kg, route oral; conditions: cynomolgus monkey, po
Summary of the method: (§1)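 Cynomolgus monkeys; hydrochloride salt in saline iv, or compound given po (as hydrochloride, as micronized free base in corn oil, or as hydrochloride in 0.4% methyl cellulose, depending on compound).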

[2] = In vivo antitumor efficacy in nude mice by injecting a dose of 25 mg/kg, as HCl salt in solution, iv and the serum half-life was determined; assay type: ADME, organism-based; set-up: dose 25 mg/kg, route intravenous; conditions: mouse
[3] = Oral bioavailability in mouse (nude) (dose 25 mg/kg i.v.); assay type: ADME, organism-based; conditions: in vivo
[4] = biological target: geranylgeranyltransferase type-I (Rattus norvegicus, UniProt P53610+Q04631); experiment: Inhibition of rat Geranylgeranyl transferase (GGPT); assay type: protein-complex assay
[5] = (§2) Maximal plasma concentration in nude mice after 25 mg/kg oral dose; assay type: ADME, organism-based; set-up: dose 25 mg/kg, route oral; conditions: mouse
[6] = system: Mus musculus; experiment: In vivo antitumor efficacy in nude mice by injecting a dose of 25 mg/kg, as HCl salt in saline solution, perorally and the total drug exposure was determined; assay type: ADME, organism-based; set-up: dose 25 mg/kg, route oral; conditions: po
[7] = system: Cynomolgus monkey; experiment: In vivo antitumor efficacy in cynomolgus monkeys by injecting a dose of 10 mg/kg, as HCl salt in saline solution, perorally and the duration of action was reported; assay type: ADME, organism-based, Macaca fascicularis; set-up: dose 10 mg/kg, route oral; conditions: po; summary of the method: as §1
[8] = as §2; assay type: ADME, organism-based; set-up: dose 25 mg/kg, route oral; conditions: mouse; remark: listed apart in the source
[9] = In vivo antitumor efficacy in nude mice by injecting a dose of 25 mg/kg, as HCl salt in saline solution, iv and the total drug exposure was determined.; assay type: ADME, organism-based; set-up: dose 25 mg/kg, route intravenous; conditions: mouse
[10] = Oral bioavailability in mouse (nude) (dose of 25 mg/kg); assay type: ADME, organism-based; conditions: in vivo
Summary of the method: (§3)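 Serum pharmacokinetics in nude mice or cynomolgus monkeys after oral (po) or iv dosing. Compounds were given as hydrochloride salts in 20% HPβCD unless otherwise noted. Other formulations were the hydrochloride salt in saline, the micronized free base in 20% HPβCD or corn oil (po) with saline for iv, or the hydrochloride salt in 0.4% methyl cellulose (po).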

[11] = In vivo antitumor efficacy in cynomolgus monkeys by injecting a dose of 25 mg/kg, as HCl salt in saline solution, perorally and the maximum drug concentration was determined; assay type: ADME, organism-based, Macaca fascicularis; set-up: dose 25 mg/kg, route oral; conditions: cynomolgus monkey, po; summary of the method: as §3
[12] = system: Mus musculus; experiment: In vivo antitumor efficacy in nude mice by injecting a dose of 25 mg/kg, as HCl salt in solution, perorally and the total drug exposure was determined (0-24hr); assay type: ADME, organism-based; set-up: time < 24 hr, dose 25 mg/kg, route oral; conditions: po
[13] = In vivo antitumor efficacy in nude mice by injecting a dose of 25 mg/kg, as HCl salt in solution, iv and the total drug exposure was determined. (0-24hr); assay type: ADME, organism-based; set-up: time < 24 hr, dose 25 mg/kg, route intravenous; conditions: mouse
[14] = In vivo antitumor efficacy in nude mice by injecting a dose of 25 mg/kg, as HCl salt in saline solution, iv and the serum half-life was determined; assay type: ADME, organism-based; set-up: dose 25 mg/kg, route intravenous; conditions: mouse
[15] = In vivo antitumor efficacy peroral dose of 25 mg/kg expressed as duration for which compound was present above IC50; assay type: ADME, organism-based; set-up: dose 25 mg/kg, route oral; conditions: po; summary of the method: as §3
[16] = as §2; assay type: ADME, organism-based; set-up: dose 25 mg/kg, route oral; conditions: mouse; summary of the method: as §3; remark: listed apart in the source
[17] = In vivo antitumor efficacy expressed as plasma area under the curve 0.4 hr after a peroral dose of 25 mg/kg in nude mice; assay type: ADME, organism-based; set-up: time < 0.4 hr, dose 25 mg/kg, route oral; conditions: mouse, po; summary of the method: as §3
[18] = In vivo antitumor efficacy in nude mice by injecting a dose of 25 mg/kg iv and serum half-life was determined; assay type: ADME, organism-based; set-up: dose 25 mg/kg, route intravenous; conditions: mouse; summary of the method: as §3
[19] = In vivo antitumor efficacy expressed as plasma area under the curve 0.4 hr after iv dose of 25 mg/kg in nude mice; assay type: ADME, organism-based; set-up: time < 0.4 hr, dose 25 mg/kg, route intravenous; summary of the method: as §3
[20] = In vivo antitumor efficacy in nude mice by injecting a dose of 25 mg/kg, micronized free base in 20% HPbetaCD, iv and the total drug exposure was determined. (0-24hr); assay type: ADME, organism-based; set-up: time < 24 hr, dose 25 mg/kg, route intravenous; conditions: mouse
[21] = system: Mus musculus; experiment: In vivo antitumor efficacy in nude mice by injecting a dose of 25 mg/kg, as HCl salt in saline solution, perorally and the duration of action was reported; assay type: ADME, organism-based; set-up: dose 25 mg/kg, route oral; conditions: po
[22] = In vivo antitumor efficacy in nude mice by injecting a dose of 25 mg/kg, as HCl salt in saline solution, perorally and the total drug exposure was determined (0-24hr); assay type: ADME, organism-based; set-up: time < 24 hr, dose 25 mg/kg, route oral; conditions: mouse, po
[23] = In vivo antitumor efficacy in cynomolgus monkeys by injecting a dose of 10 mg/kg, as HCl salt in saline solution, perorally and the maximum drug concentration was determined; assay type: ADME, organism-based, Macaca fascicularis; set-up: dose 10 mg/kg, route oral; conditions: cynomolgus monkey, po; summary of the method: as §1
[24] = In vivo antitumor efficacy in cynomolgus monkeys by injecting a dose of 10 mg/kg, as HCl salt in saline solution, perorally and the total drug exposure was determined (0-8 hr); assay type: ADME, organism-based, Macaca fascicularis; set-up: time < 8 hr, dose 10 mg/kg, route oral; conditions: cynomolgus monkey, po; summary of the method: as §3
[25] = In vivo antitumor efficacy in cynomolgus monkeys by injecting a dose of 5 mg/kg, as HCl salt in saline solution, perorally and the maximum drug concentration was determined; assay type: ADME, organism-based, Macaca fascicularis; set-up: dose 5 mg/kg, route oral; conditions: cynomolgus monkey, po; summary of the method: as §1
[26] = In vivo antitumor efficacy in cynomolgus monkeys by injecting a dose of 5 mg/kg, as HCl salt in saline solution, intravenously and the total drug exposure was determined (0-8 hr); assay type: ADME, organism-based, Macaca fascicularis; set-up: time < 8 hr, dose 5 mg/kg, route intravenous; conditions: cynomolgus monkey, iv; summary of the method: as §1
[27] = Oral bioavailability in nude mice; assay type: ADME, organism-based; conditions: mouse, in vivo, read-out: Bioavailabiility
[28] = as §2; assay type: ADME, organism-based; set-up: dose 25 mg/kg, route oral; conditions: mouse; remark: listed apart in the source
[29] = Bioavailability in cynomolgus monkey (dose 5 mg/kg i.v.); assay type: ADME, organism-based, Macaca fascicularis; conditions: in vivo, iv; summary of the method: as §3
[30] = In vivo antitumor efficacy in nude mice by injecting a dose of 25 mg/kg, micronized free base in 20% HPbetaCD, perorally and the total drug exposure was determined (0-24hr); assay type: ADME, organism-based; set-up: time < 24 hr, dose 25 mg/kg, route oral; conditions: mouse, po
[31] = In vivo antitumor efficacy in cynomolgus monkeys by injecting a dose of 5 mg/kg, as HCl salt in saline solution, iv and the serum half-life was determined; assay type: ADME, organism-based, Macaca fascicularis; set-up: dose 5 mg/kg, route intravenous; conditions: cynomolgus monkey; summary of the method: as §1
[32] = In vivo antitumor efficacy in cynomolgus monkeys by injecting a dose of 5 mg/kg, as HCl salt in saline solution, perorally and the total drug exposure was determined (0-8 hr); assay type: ADME, organism-based, Macaca fascicularis; set-up: time < 8 hr, dose 5 mg/kg, route oral; conditions: cynomolgus monkey, po; summary of the method: as §1
[33] = In vivo antitumor efficacy in nude mice by injecting a dose of 25 mg/kg, micronized free base in 20% HPbetaCD, iv and the serum half-life was determined; assay type: ADME, organism-based; set-up: dose 25 mg/kg, route intravenous; conditions: mouse
[34] = In vivo antitumor efficacy in nude mice by injecting a dose of 25 mg/kg, as HCl salt in saline solution, iv and the total drug exposure was determined. (0-24hr); assay type: ADME, organism-based; set-up: time < 24 hr, dose 25 mg/kg, route intravenous; conditions: mouse

AUC at 8 h [1]: 37200 ng·h/mL
half-life [2]: 8.3 h
bioavailability [3]: 100%
IC50 [4]: > 38 µM
Cmax [5]: 30 µM
AUC [6]: 39 uh ml-1
Time above IC50 [7]: 72 h
Cmax [8]: 4 µM
AUC [9]: 32900 ng·h/mL
bioavailability [10]: 45%
Cmax [11]: 1.5 µM
AUC [12]: 18.4 uh ml-1
AUC at 24 h [13]: 40600 ng·h/mL
half-life [14]: 8.5 h
SMILES: CN1CCC(CC(=O)N2CCN(C3c4ccc(Cl)cc4CCc4cc(Br)cnc43)CC2)CC1 (stereo unspecified)

SMILES: O=C(Cc1ccncc1)N1CCN(C2c3ccc(Cl)cc3CCc3cccnc32)CC1 (stereo unspecified)
Time above IC50 [15]: 1 h
IC50 [4]: > 46 µM
Cmax [16]: 0.9 µM
AUC at 0.4 h [17]: 240 ng·h/mL
bioavailability [10]: 13%
half-life [18]: 0.2 h
AUC at 0.4 h [19]: 1800 ng·h/mL

AUC at 24 h [20]: 57200 ng·h/mL
Time above IC50 [21]: 8 h
AUC at 24 h [22]: 70800 ng·h/mL
Cmax [23]: 2 µM
bioavailability [3]: 100%
AUC at 8 h [24]: 12700 ng·h/mL
IC50 [4]: > 35 µM
Cmax [5]: 38.8 µM
Cmax [25]: 0.5 µM
Time above IC50 [7]: 24 h
AUC at 8 h [26]: 12300 ng·h/mL
bioavailability [27]: 96.6%
Cmax [28]: 71.1 µM
bioavailability [29]: 35%
AUC at 24 h [30]: 55200 ng·h/mL
half-life [31]: 2.4 h
AUC at 8 h [32]: 4270 ng·h/mL
half-life [14]: 1.2 h
half-life [33]: 1.5 h
AUC at 24 h [34]: 33900 ng·h/mL
SMILES: NC(=O)N1CCC(CC(=O)N2CCN(C3c4ccc(Cl)cc4CCc4cc(Br)cnc43)CC2)CC1 (stereo unspecified)
